MrgX1 allo act = positive allosteric modulators of MrgX1, primary screen, HEK293 cells, Fluo-4 calcium flux | AID 588675, 2011 | FDSS; stronger effect = higher value | B-score at 10 µM | actives 0.63% (n = 310,000);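 active = plate-corrected calcium response at least 3 library SD above typical, normal starting fluorescence, not activating the receptor alone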;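 note: compound read alongside a low EC10 to EC30 dose of BAM8-22 agonist; peak minus trough fluorescence over baseline measured at the second addition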
Target sequence (Q96LB2 whole entry, looked up): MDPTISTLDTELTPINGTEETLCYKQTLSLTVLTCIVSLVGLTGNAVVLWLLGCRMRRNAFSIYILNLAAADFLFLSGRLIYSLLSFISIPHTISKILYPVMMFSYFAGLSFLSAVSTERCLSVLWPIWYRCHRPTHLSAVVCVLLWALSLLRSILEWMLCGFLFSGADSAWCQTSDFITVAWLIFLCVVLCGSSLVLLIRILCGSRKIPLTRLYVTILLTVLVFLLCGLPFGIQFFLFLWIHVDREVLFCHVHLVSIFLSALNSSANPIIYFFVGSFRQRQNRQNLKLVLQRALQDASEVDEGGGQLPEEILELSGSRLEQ
MrgX1 antagonist = antagonists of human MrgX1 receptor, primary screen, HEK293 cells, Fluo-4 calcium flux | Mas-related G-protein coupled receptor member X1 (Homo sapiens), Q96LB2 | BAM8-22 antagonism; stronger effect = lower value | B-score at 10 µM | actives 1.3% (n = 310,000) | AID 588676, 2011;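 active = calcium-response B-score plate-corrected more than 3 library SD below zero, starting fluorescence within 5 deviations, no agonist response on first addition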;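 note: peak minus trough fluorescence over baseline after final BAM8-22 challenge near maximal dose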
RGS4 pot = RGS4 potentiators or activators, primary screen, cell-based, HEK293 M3R inducible RGS4, calcium flux | carbachol calcium flux Fluo4; stronger effect = lower value | B-score at 10 µM | actives 0.92% (n = 310,000) | AID 463111, 2010;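 active = B-score of the integrated calcium signal more than 4 SD below the library mean, with starting fluorescence not abnormally high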;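 note: negative B-score means reduced calcium response which marks RGS4 activation or potentiation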
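test system = HEK293 cells with stable M3R and inducible RGS4 | schedule = recording 10 s baseline at 1 Hz, 100 s post-agonist | technique = Fluo4-AM (2 µM) calcium-flux fluorescence, kinetic read | measure = Agonist-evoked peak-minus-minimum fluorescence over baseline, integrated ratio, B score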
MrgX1 agonist = agonists of human MrgX1 receptor, primary screen, HEK293 cells, Fluo-4 calcium flux; actives 0.44% (n = 310,000); AID 588627, 2011; Fluo-4 calcium fluorescence, agonist mode; stronger effect = higher value; Mas-related G-protein coupled receptor member X1 (Homo sapiens), Q96LB2; B-score at 10 µM;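 active = calcium response B-score plate-corrected fluorescence ratio at least 3 library SD, with starting fluorescence B-score inside 5 SD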
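Test system: Stable human MrgX1 HEK293 cell line | Schedule: Overnight plating before 1 h dye loading | Read-out basis: Baseline-normalised fluorescence change ratio, B-scored | Detection: Kinetic calcium dye fluorescence, Fluo-4 NW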
RGS4 inh = RGS4 inhibitors, primary screen, cell-based, HEK293 M3R inducible RGS4, calcium flux | Regulator of G-protein signaling 4 (Homo sapiens), P49798 | Fluo-4 calcium flux; stronger effect = higher value; triggered by carbachol at its EC20 | B-score at 10 µM | actives 0.45% (n = 310,000) | AID 463165, 2010;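 active = B-score, a plate-corrected calcium signal, over three deviations above library mean, with baseline fluorescence within five deviations of library mean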;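 note: RGS4 expression induced by doxycycline in cells with stable M3 receptor; B-score is computed from the integrated fluorescence ratio over baseline after carbachol; higher B-score means a larger calcium signal and so more RGS4 inhibition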
Target sequence (P49798 whole entry, looked up): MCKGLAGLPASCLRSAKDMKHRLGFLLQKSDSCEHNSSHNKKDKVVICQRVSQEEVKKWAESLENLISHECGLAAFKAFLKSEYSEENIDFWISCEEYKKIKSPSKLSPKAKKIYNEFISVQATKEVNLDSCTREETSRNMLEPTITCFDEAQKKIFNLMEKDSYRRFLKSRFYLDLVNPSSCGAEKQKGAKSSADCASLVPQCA
Hits are given with their value; n = inactive; x = not tested or not shown; ! = not active in a repeat. Most compounds without a hit are left out; they make up all but 3.5% or so of the library.

SMILES	MrgX1 allo act	MrgX1 antagonist	RGS4 pot	MrgX1 agonist	RGS4 inh
CSc1ncccc1C(=O)Nc1ccc(S(=O)(=O)NC2=NCCCCC2)cc1	n	-4.6	n	n	n
CCc1nnc(NC(=O)CSc2nc3cccnc3n2C2CCCCC2)s1	n	n	n	n	n
O=C(CN1C(=O)c2cccnc2Oc2ccc(Cl)cc21)NC1CCCC1	n	n	n	n	n
Cc1ccc(OCc2n[nH]c(=S)n2-c2ccc(Cl)cc2)cc1	n	n	n	n	n
Cc1cccc2[nH]c(SCC(=O)N3CCOCC3)nc12	n	n	n	n	n
Cc1cc(N2CCC(C)CC2)n2ncc(-c3ccccc3)c2n1	n	n	-7.34	n	n
CCC(C)(C)n1nnnc1C(c1ccc2ncccc2c1)N1CCN(Cc2ccc3c(c2)OCO3)CC1 (configuration not stated)	n	n	n	n	n
CCCC(=O)Nc1nc(-c2ccc(OC)cc2)cs1	n	n	n	n	n
Cc1ccccc1N1CCN(C2CCCN(C(=O)c3ccsc3)C2)CC1 (configuration not stated)	n	n	n	n	n
CC(=O)NC1C(=O)N=C(SCC(=O)Nc2ccc(C(F)(F)F)cc2Cl)NC1=O (configuration not stated)	n	n	n	n	n
Nc1c(-c2cccc(Cl)c2)cnn1-c1cccc(C(F)(F)F)c1	n	n	n	n	n
CCCCN(C)CC(O)Cn1cc(/C=C/C(=O)c2ccc(C)cc2)c2ccccc21 (configuration not stated)	n	-5.4	n	n	n
NS(=O)(=O)c1ccc(CCNCc2ccccc2OCc2ccc(F)cc2)cc1	n	-4.75	n	n	n
CCCN1C[C@H](CSC)C[C@@H]2c3cccc4[nH]cc(c34)C[C@H]21	n	n	n	n	n
COCCCNC(=O)c1nc2ccccc2c(=O)n1NC(=O)Nc1c(Cl)cccc1Cl	n	n	n	n	n
CCOc1ccc(C2C=C(c3ccc(F)cc3)Nc3ncnn32)cc1 (configuration not stated)	8.36	n	n	n	n
COc1ccc(CCNC(=O)C(=O)NCC2CCCN2S(=O)(=O)c2ccccc2)cc1OC (configuration not stated)	n	n	-9.41	n	n
CC(=O)Nc1ccc(S(=O)(=O)N(C)CC(=O)OCC(=O)N2CCCC2=O)cc1	n	n	n	n	n
CCCCc1cc(=O)oc2cc(C)cc(OCC(=O)NC(Cc3ccc(Cl)cc3)C(=O)O)c12 (configuration not stated)	n	n	-8.4	n	n
CC(C)C(NC(=O)c1ccc(Cl)cc1)C(=O)NC1=NCCS1 (configuration not stated)	n	n	n	n	n
CCn1nc(C)cc1-c1nnc(Sc2ncc([N+](=O)[O-])s2)n1C	n	n	-7.89	37.6	n
CC(C)Cn1c(N)c(C(=O)COC(=O)c2cc(C(F)(F)F)nc3ccccc23)c(=O)n(C)c1=O	n	n	x	n	x
CCOc1cc(N2CCOCC2)c(OCC)cc1NC(=O)CN1CCCC1	n	n	n	n	n
Cc1occc1C(=O)Nc1cccc(Cl)c1Cl	n	n	n	n	n
Cc1ccsc1CN(C)CC(=O)Nc1ccc([N+](=O)[O-])cc1Cl	n	n	-8.5	n	n
SMILES	MrgX1 allo act	MrgX1 antagonist	RGS4 pot	MrgX1 agonist	RGS4 inh
COc1ccc(/C=C(\C#N)C(=O)c2c(C)[nH]c3ccccc23)cc1OC	n	n	n	32	n
COC(=O)C1=NN(C(=O)c2ccccc2)C(O)(c2ccc([N+](=O)[O-])cc2)C1 (configuration not stated)	n	n	n	54	n
O=C(CC(Sc1ccc(Br)cc1)C(=O)O)c1ccc(F)cc1 (configuration not stated)	n	n	n	n	6.3
CCOC(=O)/C(C#N)=N/Nc1ccc(S(=O)(=O)N2CCc3ccccc32)cc1	n	-4.52	n	n	n
CC(C)Cn1c(N)c(-c2nc(C(C)C)c(C(=O)c3ccccc3F)s2)c(=O)n(C)c1=O	n	n	n	n	n
COc1cccc(N2CCC(N3CCN(C)C(CCO)C3)CC2)c1 (configuration not stated)	n	n	n	n	n
CCOC(=O)C1=C(O)c2ccccc2C(=O)/C1=C\c1ccc(CC)cc1	n	-6	n	n	n
O=C(/C=C\c1ccccc1)Nc1nccs1	n	n	n	n	n
COc1cc2ccccc2cc1C(=O)NC(=S)Nc1cccc(C(=O)O)c1C	n	n	n	n	n
OC(CNCCCCNCC(O)C(F)(F)F)C(F)(F)F (configuration not stated)	n	n	n	n	n
Cn1cccc1-c1cc(C(=O)N/N=C/C=C/c2ccccc2)[nH]n1	n	-5.78	n	n	n
CCCCCCSc1ccc([C@H]2N[C@@](C)(C(=O)OC)[C@H]3C(=O)N(C)C(=O)[C@@H]23)cc1	n	n	n	n	n
O=C(CS(=O)(=O)c1ccccc1)c1cc2cc(F)ccc2oc1=O	n	n	n	61	n
CC(C)c1ccc(C(C)NC(=S)NC2CCCCC2)cc1 (configuration not stated)	n	n	n	n	n
Cc1ccc([N+](=O)[O-])c(OCCn2cnc3ccccc32)c1	9.99	n	n	n	n
COc1ccc(CNC(=O)CN(C)S(=O)(=O)c2ccc(Cl)cc2)cc1	n	n	n	n	n
COc1ccc(-c2c[n+]3c(n2-c2ccccc2)CCCCC3)cc1	n	n	-8.3	n	n
Cc1ccc(S(=O)(=O)Nc2ccccc2-c2ccccc2NS(=O)(=O)c2ccc(C)cc2)cc1	n	n	n	n	n
COc1ccc(CCNC(=O)c2ccc(CN3CCC(Cc4ccccc4)CC3)cc2)cc1OC	n	-5.22	n	n	n
COc1ccc(C[C@H]2CN3C(=NC[C@H]3Cc3ccccc3)N2CCNC(=O)c2ccc(C)c(Br)c2)cc1	n	-5.09	n	n	n
Cn1nc(CC(=O)Nc2ncc(Br)s2)c2ccccc2c1=O	8.9	n	n	n	n
Nc1nonc1-n1nnc(C(=O)N/N=C/c2ccc(O)cc2)c1CN1CCCCCC1	n	-8.6	n	n	n
COc1cccc(-c2nnc(SCC(=O)Nc3cc(C)ccc3OC)n2N)c1	n	n	n	n	n
Cc1ccc(C(=O)Cc2cc3ccccc3oc2=O)c(C)c1	n	n	n	n	n
CN(C(=O)COC(=O)CSc1ccc(C(N)=O)cc1[N+](=O)[O-])C1CCCCC1	n	n	n	n	n

High-throughput results deposited in PubChem BioAssay by Johns Hopkins Ion Channel Center.
